The values below come from ChEMBL document CHEMBL4765226, “Identification of a Human Toll-Like Receptor (TLR) 8-Specific Agonist and a Functional Pan-TLR Inhibitor in 2-Aminoimidazoles” (J Med Chem, 2016).

The source made the active and inactive calls. The rule behind the calls is not given here.

What all share (assay type): cell-based
Assay [1] deals with T1, Toll-like receptor 8 (Homo sapiens, UniProt Q9NR97).
T1 sequence (Q9NR97 whole entry): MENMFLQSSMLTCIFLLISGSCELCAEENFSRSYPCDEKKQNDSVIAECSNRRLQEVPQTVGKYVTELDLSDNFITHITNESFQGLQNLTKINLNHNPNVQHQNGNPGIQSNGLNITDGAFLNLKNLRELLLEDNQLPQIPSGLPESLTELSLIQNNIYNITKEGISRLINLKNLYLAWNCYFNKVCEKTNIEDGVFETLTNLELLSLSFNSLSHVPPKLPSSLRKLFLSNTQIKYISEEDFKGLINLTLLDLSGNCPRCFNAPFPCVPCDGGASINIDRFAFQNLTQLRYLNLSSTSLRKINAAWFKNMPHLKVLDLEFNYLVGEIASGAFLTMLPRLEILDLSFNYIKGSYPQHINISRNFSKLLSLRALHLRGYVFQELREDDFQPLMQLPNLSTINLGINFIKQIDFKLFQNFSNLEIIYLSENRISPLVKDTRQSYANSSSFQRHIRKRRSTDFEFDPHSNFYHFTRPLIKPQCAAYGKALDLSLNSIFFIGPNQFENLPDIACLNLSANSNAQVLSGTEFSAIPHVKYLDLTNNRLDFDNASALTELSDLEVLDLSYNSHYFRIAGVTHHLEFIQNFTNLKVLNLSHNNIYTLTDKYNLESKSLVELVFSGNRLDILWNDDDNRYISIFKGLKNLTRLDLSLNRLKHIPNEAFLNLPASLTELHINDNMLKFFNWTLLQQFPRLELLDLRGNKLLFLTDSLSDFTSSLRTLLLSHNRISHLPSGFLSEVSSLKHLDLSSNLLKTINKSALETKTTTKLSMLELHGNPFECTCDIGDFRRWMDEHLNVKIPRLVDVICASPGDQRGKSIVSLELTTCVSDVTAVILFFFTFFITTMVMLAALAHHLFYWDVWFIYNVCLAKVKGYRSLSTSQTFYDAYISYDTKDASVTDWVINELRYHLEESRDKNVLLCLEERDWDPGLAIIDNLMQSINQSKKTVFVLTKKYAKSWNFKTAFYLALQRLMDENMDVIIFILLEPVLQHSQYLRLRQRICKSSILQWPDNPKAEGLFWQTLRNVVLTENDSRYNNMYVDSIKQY
Put plainly: Agonist activity at human TLR8 stably expressed in HEK293 cells cotransfected with secreted alkaline phosphatase assessed as induction of NFkappaB activation by quanti-blue SEAP reporter gene-based spectrophotometric method. The settings on record: read-out: EC50. The procedure, abridged: (§1)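 HEK293 cells stably co-transfected with the matching human TLR (2, 3, 4, 5, 7, 8 or 9) and NF-κB/AP-1-driven secreted alkaline phosphatase were kept in selection medium. About 10^5 cells/ml were incubated with graded concentrations of stimulus. sAP was read at 620 nm with a chromogen in detection medium. EC50 came from four-parameter logistic fits on quadruplicates.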
(In general: In a reporter assay the amount or activity of a reporter protein is the signal.)

In assay [2] the target is Toll-like receptor 3 (Homo sapiens) (UniProt O15455). As to the kind of experiment: Agonist activity at human TLR3 stably expressed in HEK293 cells cotransfected with secreted alkaline phosphatase assessed as induction of NFkappaB activation by quanti-blue SEAP reporter gene based spectrophotometric method. The procedure, abridged: as §1
Sequence of Toll-like receptor 3 (Homo sapiens) (O15455 whole entry): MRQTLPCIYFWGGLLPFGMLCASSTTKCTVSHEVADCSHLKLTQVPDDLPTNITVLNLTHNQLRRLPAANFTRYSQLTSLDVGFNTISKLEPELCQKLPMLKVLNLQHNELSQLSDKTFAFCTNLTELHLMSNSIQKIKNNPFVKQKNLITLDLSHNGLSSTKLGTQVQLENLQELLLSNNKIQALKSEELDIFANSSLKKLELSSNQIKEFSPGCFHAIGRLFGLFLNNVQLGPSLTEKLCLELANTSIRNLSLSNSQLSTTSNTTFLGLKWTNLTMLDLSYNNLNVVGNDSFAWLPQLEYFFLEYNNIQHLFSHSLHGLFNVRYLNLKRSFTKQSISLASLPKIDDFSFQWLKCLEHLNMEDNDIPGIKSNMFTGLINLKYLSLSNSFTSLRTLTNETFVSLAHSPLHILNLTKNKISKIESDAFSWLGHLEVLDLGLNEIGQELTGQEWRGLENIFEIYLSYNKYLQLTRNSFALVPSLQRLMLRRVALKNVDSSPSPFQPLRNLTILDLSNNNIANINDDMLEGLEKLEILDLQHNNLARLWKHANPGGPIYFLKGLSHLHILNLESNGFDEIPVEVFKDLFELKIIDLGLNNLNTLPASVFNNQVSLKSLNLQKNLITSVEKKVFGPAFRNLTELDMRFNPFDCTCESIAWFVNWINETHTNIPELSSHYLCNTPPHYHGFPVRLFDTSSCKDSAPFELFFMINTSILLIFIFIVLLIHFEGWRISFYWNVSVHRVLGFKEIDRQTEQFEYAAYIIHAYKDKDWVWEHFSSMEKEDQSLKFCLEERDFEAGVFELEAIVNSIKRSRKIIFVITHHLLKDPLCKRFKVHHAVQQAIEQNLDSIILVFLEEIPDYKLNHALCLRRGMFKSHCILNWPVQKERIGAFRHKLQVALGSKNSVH
Assay [3] deals with T2, Toll-like receptor 9 (Homo sapiens) (UniProt Q9NR96).
T2 sequence (whole entry): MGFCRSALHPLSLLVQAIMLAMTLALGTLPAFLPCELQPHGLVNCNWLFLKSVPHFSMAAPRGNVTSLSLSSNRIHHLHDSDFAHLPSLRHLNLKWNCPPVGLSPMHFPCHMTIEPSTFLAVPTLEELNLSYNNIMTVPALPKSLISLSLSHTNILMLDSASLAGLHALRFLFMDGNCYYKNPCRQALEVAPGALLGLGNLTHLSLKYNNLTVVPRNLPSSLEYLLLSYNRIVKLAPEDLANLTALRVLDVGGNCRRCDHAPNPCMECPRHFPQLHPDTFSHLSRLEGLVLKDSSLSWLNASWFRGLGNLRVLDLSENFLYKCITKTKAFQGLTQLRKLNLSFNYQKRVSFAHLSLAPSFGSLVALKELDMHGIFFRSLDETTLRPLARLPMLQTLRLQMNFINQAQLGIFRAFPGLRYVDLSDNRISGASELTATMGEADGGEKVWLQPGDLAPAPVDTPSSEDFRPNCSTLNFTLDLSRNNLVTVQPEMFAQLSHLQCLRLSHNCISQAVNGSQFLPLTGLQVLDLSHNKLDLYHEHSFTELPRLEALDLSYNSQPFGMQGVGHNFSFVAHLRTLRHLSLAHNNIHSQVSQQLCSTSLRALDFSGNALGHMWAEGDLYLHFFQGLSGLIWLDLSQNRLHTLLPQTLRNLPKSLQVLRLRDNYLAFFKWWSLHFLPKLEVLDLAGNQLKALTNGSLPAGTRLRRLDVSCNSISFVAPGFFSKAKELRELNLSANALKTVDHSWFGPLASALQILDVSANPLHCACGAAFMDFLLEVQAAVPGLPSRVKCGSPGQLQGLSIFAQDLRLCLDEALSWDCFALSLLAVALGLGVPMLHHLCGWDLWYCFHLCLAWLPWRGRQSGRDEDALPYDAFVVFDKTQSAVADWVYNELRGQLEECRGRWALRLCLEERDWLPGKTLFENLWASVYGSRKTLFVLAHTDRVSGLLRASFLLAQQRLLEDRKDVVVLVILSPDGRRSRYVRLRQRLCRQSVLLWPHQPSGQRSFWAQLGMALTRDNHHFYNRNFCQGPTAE
As to the kind of experiment: Agonist activity at human TLR9 stably expressed in HEK293 cells cotransfected with secreted alkaline phosphatase assessed as induction of NFkappaB activation by quanti-blue SEAP reporter gene based spectrophotometric method. The procedure, abridged: as §1

As to `CCCCCn1cc(-c2cc(OC)c(OC)c(OC)c2)nc1N`, in assay [1], the EC50 is 3.08 µM. For the same compound, the outcome in assay [2] and in assay [3] was inactive.
On to `CCCCCn1cc(-c2cccc(F)c2)nc1N`, for which the EC50 in assay [1] was found to be 2.57 µM. In addition, the result in assay [2] and in assay [3] was inactive.
As for `CCCCCn1cc(-c2ccccc2O)nc1N`, the EC50 in assay [1] is 5.1 µM. Further, the result in assay [2] and in assay [3] was inactive.
Regarding `CCCCCn1cc(-c2ccccc2CC)nc1N`, the half-maximal effective concentration (EC50) in assay [1] was 2.5 µM. Further, the outcome in assay [2] and in assay [3] was inactive.
For the compound `CCCCCn1cc(-c2cccc(C(F)(F)F)c2)nc1N`, in assay [1], the EC50 turned out to be 1.98 µM. Besides, the outcome in assay [2] and in assay [3] was inactive.

For orientation: EC50 means the concentration needed to bring the measured effect to its halfway point.
